Test results as given in ChEMBL document CHEMBL1135805 (J Med Chem, 2002).

How the values were obtained:
[1] = Growth inhibitory activity on MDA-435/LCC6 ([…]) human breast cancer cells.; assay type: functional, cell-based; conditions: Cancer cell lines
Method in brief: (§1)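 MDA435/LCC6 (Pgp-negative) and MDA435/LCC6^MDR1 (Pgp-positive) cells were plated 24 h, then exposed 5 days to test agents at a range of concentrations in growth medium. Cells were fixed and stained with 0.5% crystal violet in 25% methanol, and dye was eluted in 0.1 M sodium citrate/25% methanol and read at 540 nm. […] Mean ± SE, ≥3 experiments.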

Breast cancer cell line [2] = test: Concentration that reduces difference in reversal of [3H]VBL accumulation between MDA-435/LCC6 and MDA-435/LCC6-MDRI cells by 50%; assay type: functional, cell-based; conditions: Homo sapiens
Method in brief: (§2)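 They were then given test compound at five concentrations plus DOX (4 μM) or [³H] VBL (5 nM) for 3 h, in triplicate, and washed with ice-cold 0.15 M NaCl. Values were corrected for cell number. EC50 is the concentration halving the accumulation difference between the two lines, interpolated from dose-response curves. Mean ± SE, ≥3 experiments.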

Breast cancer cell line [3] = test: Concentration that reduces the difference in reversal of DOX accumulation between MDA-435/LCC6 and MDA-435/LCC6-MDRI cells by 50%.; assay type: functional, cell-based; conditions: Homo sapiens
Method in brief: as §2, with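 “NaCl. DOX was extracted in 20% TCA and read by fluorescence (ex 500/em 580 nm); VBL was counted by scintillation.” for “NaCl.”, “curves. […]” for “curves.”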

[4] = Effect on reversal of DOX accumulation in MDA-435/LCC6 (Pgp-negative) cells.; assay type: functional; conditions: Homo sapiens
Method in brief: (§3)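 Test compound at five concentrations was added with DOX (4 μM) or [³H] VBL (5 nM) for 3 h, in triplicate. Cells were washed in ice-cold 0.15 M NaCl. DOX was measured fluorometrically after TCA extraction and VBL by scintillation, both normalized to cell number. Pgp-specific EC50 values were corrected for these effects.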

[5] = Growth inhibitory activity on MDA-435/LCC6-MDRI ([…]) human breast cancer cells.; assay type: functional, cell-based; conditions: Cancer cell lines; method in brief: as §1
[6] = Growth inhibitory activity on MDA-435/LCC6-MDRI ([…]) human breast cancer cells; assay type: functional, cell-based; conditions: Cancer cell lines
Method in brief: (§4)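 Cells exposed 24 h after plating to test agents at several concentrations for 5 days. Crystal violet (0.5% in 25% methanol) fix/stain, dye extracted in 0.1 M sodium citrate/25% methanol, absorbance at 540 nm as percent of untreated controls.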

[7] = Potency relative to progesterone in reversing of [3H]- VBL accumulation in MDA-435/LCC6 (Pgp-negative) cells.; assay type: functional, Homo sapiens; method in brief: as §3
Breast cancer cell line [8] = test: Potency relative to progesterone in reducing the difference in reversing of [3H]VBL accumulation between MDA-435/LCC6 and MDA-435/LCC6-MDRI cells; assay type: functional, Homo sapiens
Method in brief: as §2, with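 “NaCl. DOX was extracted in 20% TCA and read by fluorescence (ex 500/em 580 nm); VBL was counted by scintillation.” for “NaCl.”, “curves. […]” for “curves.”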

Breast cancer cell line [9] = test: Ratio of effect of compound on DOX accumulation (antiPgp activity) to its intrinsic cellular toxicity; assay type: functional, Homo sapiens
Method in brief: (§5)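 Ratio IC50/EC50 of crystal violet cytotoxicity (5-day exposure) IC50 to the EC50 for DOX or [³H] VBL accumulation (3 h, 4 μM DOX or 5 nM VBL) in MDA435/LCC6 and MDA435/LCC6^MDR1 cells. Where no IC50 was reached, the highest non-toxic concentration tested, limited by solubility, was used.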

[10] = Effect on reversal of [3H]- VBL accumulation in MDA-435/LCC6 (Pgp-negative) cells.; assay type: functional; conditions: Homo sapiens; method in brief: as §3
Breast cancer cell line [11] = test: Ratio of effect of compound on VBL accumulation (antiPgp activity) to its intrinsic cellular toxicity; assay type: functional, Homo sapiens; method in brief: as §5
[12] = Potency relative to progesterone in reversing of DOX accumulation in MDA-435/LCC6 (Pgp-negative) cells.; assay type: functional, Homo sapiens; method in brief: as §3
Breast cancer cell line [13] = test: Potency relative to progesterone in reducing the difference in reversal of DOX accumulation between MDA-435/LCC6 and MDA-435/LCC6-MDRI cells; assay type: functional, Homo sapiens
Method in brief: as §2, with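 “NaCl. DOX was extracted in 20% TCA and read by fluorescence (ex 500/em 580 nm); VBL was counted by scintillation.” for “NaCl.”, “curves. […]” for “curves.”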

[14] = Growth inhibitory activity on MDA-435/LCC6 ([…]) human breast cancer cells; assay type: functional, cell-based; conditions: Cancer cell lines; method in brief: as §4
Breast cancer cell line [15] = test: Ratio of effect of compound on VBL accumulation (antiPgp activity) to its intrinsic cellular toxicity;; assay type: functional, Homo sapiens
Breast cancer cell line [16] = test: To estimate the extent of resistance conferred by Pgp, the ratio of IC50 in MDA-435/LCC6-MDR1 and MDA-435/LCC6 cells (relative resistance of Pgp-positive cells) was used; assay type: functional, Homo sapiens
Method in brief: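 Retrovirally MDR1-transduced MDA435/LCC6^MDR1 and parental MDA435/LCC6 cells, 24 h after plating, exposed 5 days to graded agent concentrations. Fixed/stained with 0.5% crystal violet in 25% methanol, dye extracted in 0.1 M sodium citrate/25% methanol, A540. IC50 = concentration halving cell density versus untreated, interpolated.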

Breast cancer cell line [17] = test: Ratio of effect of compound on DOX accumulation (antiPgp activity) to its intrinsic cellular toxicity;; assay type: functional, Homo sapiens; method in brief: as §5
Breast cancer cell line [18] = test: Concentration that reduces the difference in reversal of DOX accumulation between MDA-435/LCC6 and MDA-435/LCC6-MDRI cells by 50%; assay type: functional, cell-based; conditions: Homo sapiens
Method in brief: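 Ice-cold NaCl wash, overnight 20% TCA extraction at 4 °C in dark, fluorescence ex 500/em 580 nm against DOX standard curve, normalized to cell number.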

[19] = molecular target: ATP-dependent translocase ABCB1 (Homo sapiens, UniProt P08183); test: TP_TRANSPORTER: reversal of Vinblastine accumulation (Vinblastine: 0.005 uM) in MDA435/LCC6 MDR1 cells; assay type: functional, cell-based, MDA-MB-435/LCC6 MDR1
ATP-dependent translocase ABCB1, sequence (P08183 whole entry): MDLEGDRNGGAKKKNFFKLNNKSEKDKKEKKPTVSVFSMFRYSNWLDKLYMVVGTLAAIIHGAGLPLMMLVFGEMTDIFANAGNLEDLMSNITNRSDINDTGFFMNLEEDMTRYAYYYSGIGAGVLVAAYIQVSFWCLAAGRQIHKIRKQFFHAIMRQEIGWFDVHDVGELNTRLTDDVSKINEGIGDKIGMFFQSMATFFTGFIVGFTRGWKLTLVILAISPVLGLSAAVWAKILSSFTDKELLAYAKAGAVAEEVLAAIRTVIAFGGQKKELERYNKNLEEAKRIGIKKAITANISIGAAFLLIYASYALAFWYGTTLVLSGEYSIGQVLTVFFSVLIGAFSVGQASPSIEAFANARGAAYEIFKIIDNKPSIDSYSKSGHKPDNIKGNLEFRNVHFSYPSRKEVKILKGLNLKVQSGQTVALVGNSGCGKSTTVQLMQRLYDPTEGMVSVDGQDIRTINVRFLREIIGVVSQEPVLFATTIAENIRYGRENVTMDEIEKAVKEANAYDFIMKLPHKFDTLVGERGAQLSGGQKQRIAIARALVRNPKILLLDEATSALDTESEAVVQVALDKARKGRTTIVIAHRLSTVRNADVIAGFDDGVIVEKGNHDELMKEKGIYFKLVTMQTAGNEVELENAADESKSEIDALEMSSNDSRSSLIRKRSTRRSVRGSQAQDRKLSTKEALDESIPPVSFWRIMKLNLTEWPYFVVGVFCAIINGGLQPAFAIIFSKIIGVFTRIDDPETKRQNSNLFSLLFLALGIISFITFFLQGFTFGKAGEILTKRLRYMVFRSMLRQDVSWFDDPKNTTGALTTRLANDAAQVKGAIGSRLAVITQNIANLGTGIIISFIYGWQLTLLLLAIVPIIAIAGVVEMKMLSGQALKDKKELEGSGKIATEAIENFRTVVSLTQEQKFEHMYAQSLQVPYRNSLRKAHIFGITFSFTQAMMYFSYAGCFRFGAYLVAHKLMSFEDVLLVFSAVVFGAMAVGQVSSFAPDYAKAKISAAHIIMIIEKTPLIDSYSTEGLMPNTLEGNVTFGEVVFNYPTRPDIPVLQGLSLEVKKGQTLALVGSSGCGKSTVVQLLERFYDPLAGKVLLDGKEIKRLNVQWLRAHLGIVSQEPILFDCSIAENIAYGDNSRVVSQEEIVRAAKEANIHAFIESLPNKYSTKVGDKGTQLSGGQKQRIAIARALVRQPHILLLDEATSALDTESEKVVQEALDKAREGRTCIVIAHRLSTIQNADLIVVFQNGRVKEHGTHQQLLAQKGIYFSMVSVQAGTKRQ
Method in brief: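 VBL (5 nM) with test compound at five concentrations, in triplicate. Cells were rinsed with ice-cold 0.15 M NaCl and PBS, dried, trypsinized, and counted by scintillation; accumulation was corrected for cell number.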

[20] = Potency relative to progesterone in reversing of DOX accumulation in MDA-435/LCC6 (Pgp-negative)cells; Not determined; assay type: functional, Homo sapiens

SMILES	IC50 [1]	EC50 (Breast cancer cell line [2])	EC50 (Breast cancer cell line [3])	EC50 [4]	IC50 [5]	IC50 [6]	Relative potency [7]	Relative potency (Breast cancer cell line [8])	Ratio (Breast cancer cell line [9])	EC50 [10]	Ratio (Breast cancer cell line [11])	Relative potency [12]	Relative potency (Breast cancer cell line [13])	IC50 [14]	Ratio (Breast cancer cell line [15])	Relative resistance (Breast cancer cell line [16])	Ratio (Breast cancer cell line [17])	EC50 (Breast cancer cell line [18])	EC50 [19]	Relative potency [20]
COc1ccc(CCN(C)CCCC(C#N)(c2ccc(OC)c(OC)c2)C(C)C)cc1OC (stereo not drawn)	65.8 µM	1.2 µM	2.4 µM	4.1 µM	63.4 µM															
CC(=O)[C@H]1CCC2C3C(CC[C@@]21C)[C@@]1(C)CCC(=O)C=C1C[C@H]3Sc1ccc(NC(=O)N[C@H](C)c2ccccc2)cc1 (stereo partly drawn)		0.8 µM	0.6 µM	0.9 µM		> 20 µM	28.2	24.5	>22.2	0.7 µM	>28.6	44.8	37.2	> 20 µM						
CC(=O)[C@H]1CCC2C3C(CC[C@@]21C)[C@@]1(C)CCC(=O)C=C1C[C@H]3Sc1ccc(NC(=O)NS(=O)(=O)c2ccc(C)cc2)cc1 (stereo partly drawn)	22.1 µM	34.8 µM	14.7 µM	37 µM	38.2 µM		0.6	0.5		33.4 µM		1.1	1.5		0.7	1.7	0.6			
C/C=C/C[C@@H](C)[C@@H](O)[C@H]1C(=O)N[C@@H](CC)C(=O)N(C)CC(=O)N(C)[C@@H](CC(C)C)C(=O)N[C@@H](C(C)C)C(=O)N(C)[C@@H](CC(C)C)C(=O)N[C@@H](C)C(=O)N[C@H](C)C(=O)N(C)[C@@H](CC(C)C)C(=O)N(C)[C@@H](CC(C)C)C(=O)N(C)[C@@H](C(C)C)C(=O)N1C [CYCLOSPORINE]			0.5 µM																	
CC(=O)[C@H]1CC[C@H]2[C@@H]3CCC4=CC(=O)CC[C@]4(C)[C@H]3CC[C@]12C [PROGESTERONE]	27.4 µM	18.7 µM		42.2 µM	36.4 µM					21 µM								22.3 µM		
CC(=O)C1CC[C@H]2[C@@H]3[C@H](Sc4ccc(NC(=O)N[C@H](C)c5ccccc5)cc4)CC4=CC(=O)CC[C@]4(C)[C@H]3CC[C@]12C (stereo partly drawn)																			0.7 µM	
CC(=O)C1CCC2C3C(CC[C@]12C)[C@@]1(C)CCC(=O)C=C1C[C@H]3Sc1ccc(NC(=O)NCCCl)cc1 (stereo partly drawn)	3.2 µM	0.8 µM	0.6 µM	0.7 µM	7.3 µM		23.5	22.5		0.9 µM		60.2	40.5		3.6	2.2	3.2			
CCNC(=O)Nc1ccc(S[C@@H]2CC3=CC(=O)CC[C@]3(C)C3CC[C@]4(C)C(C(C)=O)CCC4C32)cc1 (stereo partly drawn)		1.3 µM	0.7 µM	1 µM		> 20 µM	14	14.2		1.5 µM	>13.3		31.3	> 20 µM			>20			42.7
